Structures are written as SMILES. Hit rate of the full screen: of about 190,000 compounds, about 1,800 (0.95%) were called active. What follows is part of a selection rich in actives, with near analogues and random picks from the rest. Values without a mark were called inactive.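 The calls were made as follows: active = activation above the screen-wide mean of compound activation plus 3 SD (cut at about 130% in these data); inactive = the rest.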

A short description of this assay: enhancers of STAT3 transcriptional signaling – U3A cells, luciferase, luminescence, MLSCN library, primary screen (AID 871).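 Also: 0% = background luminescence of wells with medium and substrate only.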 The note with it: IL-6 STAT3-luciferase reporter, at 5.6 µM, hits give high values, 100% = signal with IL-6 EC80 alone. The essentials:
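Material: human STAT1-deficient U3A cells with stable STAT3-luciferase reporter / Probe or stimulus: IL-6 stimulus at 33 ng/mL final / Schedule: 1 h compound pre-exposure, 6 h IL-6 stimulation, 37 °C / Technique: luminescence / Read-out basis: percent of IL-6-only median luminescence / Control set: IL-6-only high control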
Turning to `CCOC(=O)C1CCN(c2ncnc3c2oc2ccc(Br)cc23)CC1`, the activation (% of control) is 141% (active). For `COC(=O)c1c(-c2cccs2)csc1NC(=O)CSc1ncnc2sc(C)c(C)c12` the value was 93.1%; for `Cc1ccc(S(=O)(=O)c2ccc(Cl)cc2)cc1S(=O)(=O)NC(C(=O)O)C(C)C` (stereo unspecified), 102%; for `CCN(Cc1cc2cc(C)ccc2[nH]c1=O)S(=O)(=O)c1ccccc1`, 91.2%. For `COc1cccc2sc(Nc3nc(C)c(C(C)=O)s3)nc12` the value was 108%; for `Cn1c(=NC(=O)C2CC2)sc2cc(F)cc(F)c21`, 135% (active). For `O=C(CSc1nn(-c2ccc(F)cc2)c(=S)s1)NC1CCS(=O)(=O)C1` (stereo unspecified) the value was 98.1%.

Regarding `COC(=O)CC(=O)N1CCN(c2ccc(Cl)c(Cl)c2)CC1`, the activation (% of control) is 87.7%. For `COc1ccc(CC(=O)Nc2ccccc2NC(=O)c2ccco2)cc1OC`, the activation (% of control) is 100%.

With `COCC(=O)N=Nc1c(O)[nH]c2ccccc12`, the activation (% of control) was 92.2%. For `CN(C)c1ccc(C=C2C(=O)OC3(CCCC3)OC2=O)cc1` the value was 103%; for `CCN(CC)P(=O)(Nc1ccc(SC(F)F)cc1)c1ccc(N(C)C)cc1NC(=O)c1ccco1` (stereo unspecified), 131%; for `O=C(Nc1ccncc1)c1cc(-c2ccccn2)nc2ccc(Br)cc12`, 111%. For `CCOC(=O)c1ccccc1NC(=S)N1CCC(C(N)=O)CC1` the value was 98.2%; for `O=C(COC(=O)c1ccccn1)Nc1cccc2ccccc12`, 94.8%; for `Cc1ccc(C2C(C#N)C(C#N)N3CCCN23)cc1` (stereo unspecified), 141% (active). In the case of `Fc1ccc(CSc2nnc(-c3cc4c(s3)-c3ccccc3CC4)o2)cc1` it was 117%; in that of `COc1nc(N=C(N)N)nc2c(C)cccc12`, 172% (active); in that of `COc1ccc(CN2CCN(Cc3cn(C)nc3-c3ccccc3)CC2CCO)c(C)c1C` (stereo unspecified), 105%.

Turning to `CN(Cc1cccs1)C(=O)Cc1c[nH]c2ccccc12`, the activation (% of control) is 86%. For `O=C(O)c1ccc(/C=N/NC(=S)NCc2ccccc2)cc1` the value was 96.6%. For `CCn1c(Cc2ccccc2)nnc1SCc1nc2ccccc2c(=O)[nH]1` the value was 107%. For `COc1cccc(NC(=S)C(C#N)=C2N(C)c3ccccc3N2C)c1` the value was 145% (active). Consider `Cc1ccc(C(=O)N/C(=C/c2ccco2)C(=O)NCCc2c[nH]c3ccccc23)cc1C`, for which the activation (% of control) is 134% (active). For `Fc1ccc(-c2nnc(CSc3nnc(-c4ccc5c(c4)OCO5)o3)o2)cc1` the value was 102%; for `Cc1cc(/C=N/NC(=O)c2cccnc2)c(C)n1CC(C)C`, 118%. In the case of `CC(C)C(=O)Nc1cccc(NC(=O)c2ccc([N+](=O)[O-])cc2Cl)c1` it was 106%; in that of `COc1ccc(NS(=O)(=O)c2ccc(O)c(C(=O)OCC(=O)NC3CCCCC3)c2)cc1`, 102%. Regarding `CCOC(=O)C1(Cc2cccc(OC)c2)CCN(C(C)COC)CC1` (stereo unspecified), the activation (% of control) was 108%. For `Cc1ccc(OCC(=O)N/N=C/c2ccncc2)cc1` the value was 95.8%. In the case of `OC(COc1ccc2ccccc2c1)CN1CCOCC1` (stereo unspecified) it was 159% (active); in that of `NNc1nc2c(Cl)cccc2s1`, 134% (active); in that of `COc1ccc(-c2cc(C(=O)NCc3ccco3)no2)cc1OC`, 101%.

On to `NC(=O)Cn1nc([N+](=O)[O-])nc1Oc1ccc(Br)cc1`, for which the activation (% of control) is 93.7%. For `Cn1cccc1C(=O)Nc1nccs1` the value was 140% (active). For `CCn1cc(C(=O)NCCCN2CCCCCC2)c(=O)c2cc(S(=O)(=O)N3CCc4ccccc4C3)ccc21` the value was 108%.

For `Cn1c(=NC(=O)c2ccco2)sc2cccc(F)c21`, the activation (% of control) was 144% (active). In the case of `CCN(CCn1cccn1)C(=O)CC1C(=O)NCCN1Cc1cccc(OC)c1OC` (stereo unspecified) it was 106%; in that of `CCC(C)NC(=O)c1nn(C)c(=O)c2ccccc12` (stereo unspecified), 100%. In the case of `CC(NC(=O)COC(=O)C1CCN(S(=O)(=O)c2ccccc2C(F)(F)F)CC1)c1ccccc1` (stereo unspecified) it was 106%. For `C#CCSc1nnc(-c2sc3ccccc3c2Cl)o1` the value was 125%; for `Cn1c(-c2ccc(F)cc2)cnc1SCC(=O)NCc1ccco1`, 101%.

Turning to `COc1ccc(NC(=O)C(Br)C(C)C)cc1` (stereo unspecified), the activation (% of control) is 101%. In the case of `CCN(CC)CCn1c(/N=C/c2cc(Br)ccc2O)nc2ccccc21` it was 133% (active). In the case of `COC(=O)c1ccc(NC(=S)NN2CCOCC2)cc1` it was 109%; in that of `CCCC(=O)N1CCc2[nH]c3ccccc3c2C1`, 99.4%; in that of `O=C(NCC1CCCCC1)c1cc(S(=O)(=O)N2CCCCC2)ccc1N1CCOCC1`, 104%. On to `Cc1c(C(=O)CN2CCOCC2)[nH]c2ccccc12`, for which the activation (% of control) is 121%. Consider `CCC(=O)N(Cc1ccccc1)c1ccccn1`, for which the activation (% of control) was 101%. Regarding `CCCOc1ccccc1C1CC(=O)Nc2cc3c(cc21)OCO3` (stereo unspecified), the activation (% of control) is 66.4%. In the case of `Cc1ccc(-n2c(SCC(=O)N/N=C/C=C/c3ccccc3[N+](=O)[O-])nc3ccccc3c2=O)cc1` it was 97.7%; in that of `COc1ccccc1N1CCN(C(=O)c2cc3c(-c4ccc(Cl)cc4)nn(C)c3s2)CC1`, 146% (active); in that of `COc1ccc(CCn2c(=N)c(C(=O)NCc3ccco3)cc3c(=O)n4cccc(C)c4nc32)cc1`, 94.5%. In the case of `NS(=O)(=O)c1cccc(NC(=O)CN2CCCc3ccccc32)c1` it was 106%. As to `O=C(CNS(=O)(=O)c1ccccc1)NCC(=O)OCc1ccccc1F`, the activation (% of control) was 108%.

With `COc1cccc(NC(=S)NCc2ccccn2)c1`, the activation (% of control) is 106%.

Regarding `O=C(NCc1ccco1)c1cccn2c(=O)c3c4c(sc3nc12)CCCC4`, the activation (% of control) is 154% (active). In the case of `O=S1(=O)CC/C(=N\Nc2ccc(F)cc2)c2ccsc21`, the activation (% of control) was 80.3%. Take `CSc1ncccc1C(=O)Nc1nc2ccc(F)cc2s1`: the activation (% of control) was 90.7%. Turning to `CN(C)C(=O)c1ccc2c(c1)C1C3CCC(C3)C1C(c1ccccc1)N2` (stereo unspecified), the activation (% of control) is 91.5%. In the case of `COc1ccc(C)cc1NC(=O)c1ccc(-c2ccc(C(C)=O)cc2)o1` it was 78.6%. In the case of `O=C(/C(=C/c1cccc(Cl)c1)c1nc2ccccc2[nH]1)c1ccccc1` it was 98.5%.

Take `CN(NC(=O)c1ccccc1F)c1nc(C(F)(F)F)nc2ccccc12`: the activation (% of control) was 115%. In the case of `O=C(Nc1nnc(C2CC2)s1)C1=NN(C2CCS(=O)(=O)C2)C(=O)CC1` (stereo unspecified) it was 103%. On to `CCOC(=O)CNC(=O)/C=C/c1c(Cl)cccc1Cl`, for which the activation (% of control) is 86.6%. On to `CCS(=O)(=O)N1CCC(C(=O)N2CCN(c3ccccc3)CC2)CC1`, for which the activation (% of control) was 103%. For `Cc1ccc(NC(=O)CN2CCc3ccccc3C2)cc1` the value was 99.5%; for `CCOc1cc(C(=O)N2CCc3cc(OC)c(OC)cc3C2)ccc1OC(F)F`, 133% (active).

Regarding `CCOC(=O)C1C(c2ccc(Cl)cc2)NC(=S)NC1(O)C(F)(F)F` (stereo unspecified), the activation (% of control) is 98.2%. In the case of `CCc1ccc2ncc(C(=O)c3ccccc3)c(N3CCOCC3)c2c1` it was 110%.

With `COc1ccccc1N1CCN(C(=O)CSc2nnc(-c3ccoc3C)o2)CC1`, the activation (% of control) is 93.7%.

For the compound `Fc1ccc2nc(Nc3nc4c(s3)CCCC4)sc2c1`, the activation (% of control) was 147% (active). In the case of `Oc1oc(-c2ccccc2Br)nc1/C=N/c1ccccn1` it was 107%; in that of `Cc1nc(C)c(C(=O)Nc2cccc(C)c2C)o1`, 105%. In the case of `COc1cccc(-n2cc3c(c2-c2ccccc2)c(=O)n(C)c(=O)n3C)c1` it was 110%; in that of `CC1(C)C=C2[C@H]3CC[C@@H]4[C@@]5(C)CCC(=O)C(C)(C)[C@@H]5CC[C@@]4(C)[C@]3(C)CC[C@@]2(C(=O)O)CC1`, 99.9%. As to `O=C(O)c1ccccc1-c1ccccc1C(=O)Nc1nccs1`, the activation (% of control) is 101%.

For the compound `Cc1ccc(/C=N/NC(=O)COc2ccccc2-c2ccccc2)cc1`, the activation (% of control) was 148% (active). In the case of `Cc1cc(O)ccc1-c1cnc2ccccc2n1` it was 102%; in that of `COc1cccc(NC(=O)C(C)Oc2ccccc2)c1` (stereo unspecified), 97.5%; in that of `CN(C)S(=O)(=O)c1cc(NC(=O)CN2C(=O)NC3(CCCc4ccccc43)C2=O)ccc1Cl` (stereo unspecified), 105%. For `N#Cc1c(C(F)(F)F)cc(-c2ccc(Cl)cc2)nc1SCC(=O)O` the value was 142% (active); for `CCOP(=O)(OCC)C(Nc1cccc(C)c1)c1ccc(F)cc1` (stereo unspecified), 95.7%; for `CCOc1ccc(NS(=O)(=O)c2cc(C)c(C)cc2C)cc1`, 102%. As for `Cc1ccc(Cn2c(C)nc3c(c2=O)c2nc4ccccc4nc2n3Cc2ccco2)cc1`, the activation (% of control) is 107%. For `CC(C)(C)N(Cc1ccccc1)C(=O)COC(=O)CCc1c[nH]c2ccccc12` the value was 87.1%.

Turning to `CSc1ccccc1NC(=O)c1cc(C2CC2)on1`, the activation (% of control) is 122%. In the case of `COc1ccc(/C=N/Nc2ncnc3sc4c(c23)CCCC4)cc1O` it was 147% (active).

For `CCN1CCC(=NNC(=O)c2ccc(C)c([N+](=O)[O-])c2)CC1`, the activation (% of control) is 107%.

With `COc1ccc2c(CC(=O)OCC(=O)Nc3ccccc3[N+](=O)[O-])coc2c1`, the activation (% of control) is 110%. In the case of `O=C(CCNC(=O)c1ccc([N+](=O)[O-])cc1)Nc1ccccc1N1CCOCC1` it was 104%; in that of `COc1cc(NC(=O)COc2ccccc2Cl)ccc1NC(=O)C(C)C`, 84.8%. For `Cc1c(-c2ccccc2)n[nH]c1C(=O)N=Nc1c(O)[nH]c2ccccc12`, the activation (% of control) is 84.5%. In the case of `Oc1cccc(C2c3[nH]c4ccccc4c3CCN2Cc2cnn(-c3ccccc3)c2)c1` (stereo unspecified) it was 138% (active); in that of `CC(=O)Nc1ccc(NC(=O)COc2ncnc3ccccc23)cc1`, 95.9%.

Take `O=C(COC(=O)c1ccccc1)Nc1cccc(S(=O)(=O)N2CCOCC2)c1`: the activation (% of control) is 101%.

The record behind these values is PubChem BioAssay AID871 (The Scripps Research Institute Molecular Screening Center, 2007).
